This is an account of results in ChEMBL document CHEMBL1629544, “Inhibitors of strand transfer that prevent integration and inhibit human T-cell leukemia virus type 1 early replication” (Antimicrob Agents Chemother, 2008).

Each structure is given as a SMILES string. The source made the active and inactive calls. The calls are words filed in the database; no cut-off is given here.

In one series the test system is Human T-cell leukemia virus type I. Description: Antiviral activity against HTLV-1 infected in PBMC cells cocultured with irradiated HTLV-1 positive MT2 cells assessed as decrease in […] load by RT-PCR. In kind it is functional, organism-based.
Settings: not given
Put shortly:
(§1)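 Donor PBMCs were cocultured 5:1 with 60 Gy-irradiated MT2 cells plus IL-2, with compound (DMSO) at 0, 50 or 100 μM, redosed at half concentration on days 4, 7 and 10. DNA was extracted on day 7. Real-time quantitative PCR for tax with albumin normalization used 250 ng DNA per reaction, in triplicate. The untreated load was set to 100 units.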
As for `O=C(O)C(=O)CC(=O)c1cccc(Cc2ccccc2)c1`, the outcome was Active.
The same measure, in the same setting: to `O=C(O)c1ccc2ccc(/C=C/c3ccc(O)c(O)c3)nc2c1O` belongs “Active”.

The next series deals with PBMC. Description: Growth inhibition of human PBMC cells cocultured with irradiated HTLV-1 positive MT2 cells at 250 uM after 7 days. Type of series: functional, cell-based.
Settings: not given
The method in brief:
(§2)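 PBMCs from HTLV-1-seronegative donors (Ficoll separation) were cocultured 5:1 with 60 Gy-irradiated HTLV-1-positive MT2 cells in RPMI 1640 with 100 U/ml IL-2. Compounds in DMSO were added at onset at final 0, 50, 100 or 250 μM, then at half the initial concentration on days 4, 7 and 10. Cells were counted on days 7, 14 and 21.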
Regarding `COc1cc(/C=C/c2ccc3ccc(C(=O)O)c(O)c3n2)cc(O)c1O`, the inhibition entry is “Active”.
The same measure, in the same setting: to `O=C(O)C(=O)CC(=O)c1cccc(Cc2ccccc2)c1` belongs “Active”; to `COc1cc(/C=C/c2ccc3ccc(C(=O)O)c(O)c3n2)cc(OC)c1O`, “Active”; to `O=C(O)C(=O)CC(=O)c1cccn1Cc1ccc(F)cc1`, “Active”.
The same measure, in the same setting: the result for `O=C(O)c1ccc2ccc(/C=C/c3ccc(O)c(O)c3)nc2c1O` reads “Active”.

In a further series the test system is PBMC. Description: Growth inhibition of human PBMC cells cocultured with irradiated HTLV-1 positive MT2 cells at 250 uM after 21 days.
Settings: not given
Type of series: functional, cell-based. Put shortly:
as §2
On to `COc1cc(/C=C/c2ccc3ccc(C(=O)O)c(O)c3n2)cc(O)c1O`, for which the inhibition result was “Active”.
In the case of `O=C(O)C(=O)CC(=O)c1cccc(Cc2ccccc2)c1`, the inhibition entry is “Active”.
Still for that read-out and setting: to `COc1cc(/C=C/c2ccc3ccc(C(=O)O)c(O)c3n2)cc(OC)c1O` belongs “Active”; to `O=C(O)C(=O)CC(=O)c1cccn1Cc1ccc(F)cc1`, “Active”.
For the compound `O=C(O)c1ccc2ccc(/C=C/c3ccc(O)c(O)c3)nc2c1O`, the inhibition result was “Active”.

A further series deals with Human T-cell leukemia virus type I. Kind of series: Antiviral activity against HTLV-1 infected in PBMC cells cocultured with irradiated HTLV-1 positive MT2 cells assessed as decrease in […] load 100 uM after 7 days by RT-PCR.
Settings: not given
Type of series: functional, organism-based. Put shortly: as §1
Turning to `O=C(O)C(=O)CC(=O)c1cccc(Cc2ccccc2)c1`, the result was Active.
The same measure, in the same setting: to `O=C(O)c1ccc2ccc(/C=C/c3ccc(O)c(O)c3)nc2c1O` belongs “Active”.

For a further series the test system is unchanged. Description: Inhibition of HTLV-1 integrase strand transfer activity at 10 uM.
Settings: not given
Put shortly: (§3)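 Recombinant HTLV-1 integrase, expressed in E. coli BL21(DE3) and Ni-NTA purified. Donor was a 3′-recessed double-strand 54-bp HTLV-1 3′ LTR with synthetic target DNA, 1 pmol each oligonucleotide. Buffer: 25 mM HEPES pH 7.4, 10 mM β-mercaptoethanol, 10% glycerol, 7.5 mM MnCl₂. Incubated 60 min at 37°C. Products quantified by fluorescent PCR peak intensity, in triplicate; approximate IC50 by linear regression.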
Consider `COc1cc(/C=C/c2ccc3ccc(C(=O)O)c(O)c3n2)cc(O)c1O`, for which the inhibition result was “Active”.
Regarding `COc1cc(/C=C/c2ccc3ccc(C(=O)O)c(O)c3n2)cc(OC)c1O`, the inhibition entry is “Active”.

A further series deals with PBMC. Description: Inhibition of HTLV-1 integrase strand transfer activity in PBMC cells at 50 uM measured on day 21. In kind it is cell-based. The conditions noted are these: Human T-cell leukemia virus type I.
Regarding `O=C(O)C(=O)CC(=O)c1cccn1Cc1ccc(F)cc1`, the inhibition entry was “Active”.

A further series has as its system PBMC. Description: Growth inhibition of human PBMC cells cocultured with irradiated HTLV-1 positive MT2 cells at 100 uM after 7 days. In kind it is functional, cell-based.
Settings: not given
The method in brief: as §2
Consider `COc1cc(/C=C/c2ccc3ccc(C(=O)O)c(O)c3n2)cc(O)c1O`, for which the inhibition result was “Active”.
On the same count and under the same terms, the result for `O=C(O)C(=O)CC(=O)c1cccc(Cc2ccccc2)c1` reads “Active”; that for `COc1cc(/C=C/c2ccc3ccc(C(=O)O)c(O)c3n2)cc(OC)c1O`, “Active”; that for `O=C(O)C(=O)CC(=O)c1cccn1Cc1ccc(F)cc1`, “Active”.
Same read-out and setting: the result for `O=C(O)c1ccc2ccc(/C=C/c3ccc(O)c(O)c3)nc2c1O` reads “Active”.

Target in another series: not listed separately
Description: Inhibition of HTLV-1 integrase strand transfer activity. The arrangement: species or system Human T-cell leukemia virus type I.
Settings: not given
The method in brief: as §3
`COc1cc(/C=C/c2ccc3ccc(C(=O)O)c(O)c3n2)cc(O)c1O`: the midpoint of inhibition, the IC50, lay at 5.2 µM.
On the same count and under the same terms, to `COc1cc(/C=C/c2ccc3ccc(C(=O)O)c(O)c3n2)cc(OC)c1O` belongs 7.2 µM.

Another series has as its system PBMC. Kind of series: Growth inhibition of human PBMC cells cocultured with irradiated HTLV-1 positive MT2 cells at 250 uM after 14 days. In kind it is functional, cell-based.
Settings: not given
The method in brief: as §2
Consider `COc1cc(/C=C/c2ccc3ccc(C(=O)O)c(O)c3n2)cc(O)c1O`, for which the inhibition result was “Active”.
Still for that read-out and setting: the result for `O=C(O)C(=O)CC(=O)c1cccc(Cc2ccccc2)c1` reads “Active”; that for `COc1cc(/C=C/c2ccc3ccc(C(=O)O)c(O)c3n2)cc(OC)c1O`, “Active”.
`O=C(O)C(=O)CC(=O)c1cccn1Cc1ccc(F)cc1`: the inhibition result was “Active”.
Same read-out and setting: the result for `O=C(O)c1ccc2ccc(/C=C/c3ccc(O)c(O)c3)nc2c1O` reads “Active”.

For a further series, the system named is PBMC. Kind of series: Growth inhibition of human PBMC cells cocultured with irradiated HTLV-1 positive MT2 cells at 50 uM after 7 days. Type of series: functional, cell-based.
Settings: not given
Put shortly: as §2
As to `COc1cc(/C=C/c2ccc3ccc(C(=O)O)c(O)c3n2)cc(O)c1O`, the inhibition result is “Active”.
Same read-out and setting: the result for `O=C(O)C(=O)CC(=O)c1cccc(Cc2ccccc2)c1` reads “Active”.
Consider `COc1cc(/C=C/c2ccc3ccc(C(=O)O)c(O)c3n2)cc(OC)c1O`, for which the inhibition result is “Active”.
Still for that read-out and setting: to `O=C(O)C(=O)CC(=O)c1cccn1Cc1ccc(F)cc1` belongs “Active”.
On to `O=C(O)c1ccc2ccc(/C=C/c3ccc(O)c(O)c3)nc2c1O`, for which the inhibition result is “Active”.

For another series, the system named is PBMC. Description: Growth inhibition of human PBMC cells cocultured with irradiated HTLV-1 positive MT2 cells at 100 uM after 21 days. Type of series: functional, cell-based.
Settings: not given
Put shortly: as §2
On to `COc1cc(/C=C/c2ccc3ccc(C(=O)O)c(O)c3n2)cc(O)c1O`, for which the inhibition entry was “Active”.
The same measure, in the same setting: to `O=C(O)C(=O)CC(=O)c1cccc(Cc2ccccc2)c1` belongs “Active”; to `COc1cc(/C=C/c2ccc3ccc(C(=O)O)c(O)c3n2)cc(OC)c1O`, “Active”.
Same read-out and setting: the result for `O=C(O)C(=O)CC(=O)c1cccn1Cc1ccc(F)cc1` reads “Active”.
Still for that read-out and setting: to `O=C(O)c1ccc2ccc(/C=C/c3ccc(O)c(O)c3)nc2c1O` belongs “Active”.

For the next series, the system named is Human T-cell leukemia virus type I. Kind of series: Inhibition of HTLV-1 integrase strand transfer activity at 2 uM.
Settings: not given
The method in brief: as §3
For the compound `COc1cc(/C=C/c2ccc3ccc(C(=O)O)c(O)c3n2)cc(O)c1O`, the inhibition entry was “Active”.
Turning to `COc1cc(/C=C/c2ccc3ccc(C(=O)O)c(O)c3n2)cc(OC)c1O`, the inhibition result is “Active”.

For the next series the test system is unchanged. Kind of series: Antiviral activity against HTLV-1 infected in PBMC cells cocultured with irradiated HTLV-1 positive MT2 cells assessed as decrease in […] load at 50 uM after 7 days by RT-PCR. Type of series: functional, organism-based.
Settings: not given
The method in brief:
as §1
As for `O=C(O)C(=O)CC(=O)c1cccc(Cc2ccccc2)c1`, the outcome was Active.
Still for that read-out and setting: the result for `O=C(O)c1ccc2ccc(/C=C/c3ccc(O)c(O)c3)nc2c1O` reads “Active”.

A further series deals with PBMC. Kind of series: Growth inhibition of human PBMC cells cocultured with irradiated HTLV-1 positive MT2 cells at 50 uM after 14 days. In kind it is functional, cell-based.
Settings: not given
The method in brief:
as §2
`COc1cc(/C=C/c2ccc3ccc(C(=O)O)c(O)c3n2)cc(O)c1O`: the inhibition result is “Active”.
Still for that read-out and setting: to `O=C(O)C(=O)CC(=O)c1cccc(Cc2ccccc2)c1` belongs “Active”; to `COc1cc(/C=C/c2ccc3ccc(C(=O)O)c(O)c3n2)cc(OC)c1O`, “Active”.
Same read-out and setting: to `O=C(O)C(=O)CC(=O)c1cccn1Cc1ccc(F)cc1` belongs “Active”; to `O=C(O)c1ccc2ccc(/C=C/c3ccc(O)c(O)c3)nc2c1O`, “Active”.

Another series relates to PBMC. Description: Growth inhibition of human PBMC cells cocultured with irradiated HTLV-1 positive MT2 cells at 100 uM after 14 days. In kind it is functional, cell-based.
Settings: not given
The method in brief: as §2
`COc1cc(/C=C/c2ccc3ccc(C(=O)O)c(O)c3n2)cc(O)c1O`: the inhibition result was “Active”.
The same measure, in the same setting: to `O=C(O)C(=O)CC(=O)c1cccc(Cc2ccccc2)c1` belongs “Active”.
Same read-out and setting: the result for `COc1cc(/C=C/c2ccc3ccc(C(=O)O)c(O)c3n2)cc(OC)c1O` reads “Active”.
Same read-out and setting: the result for `O=C(O)C(=O)CC(=O)c1cccn1Cc1ccc(F)cc1` reads “Active”; that for `O=C(O)c1ccc2ccc(/C=C/c3ccc(O)c(O)c3)nc2c1O`, “Active”.

The test system of a further series is Human T-cell leukemia virus type I. Description: Inhibition of HTLV-1 integrase strand transfer activity at 5 uM.
Settings: not given
The method in brief:
as §3
Regarding `COc1cc(/C=C/c2ccc3ccc(C(=O)O)c(O)c3n2)cc(O)c1O`, the inhibition result is “Active”.
On the same count and under the same terms, the result for `COc1cc(/C=C/c2ccc3ccc(C(=O)O)c(O)c3n2)cc(OC)c1O` reads “Active”.

Another series has as its system PBMC. Description: Growth inhibition of human PBMC cells cocultured with irradiated HTLV-1 positive MT2 cells at 50 uM after 21 days. Type of series: functional, cell-based.
Settings: not given
The method in brief:
as §2
Consider `COc1cc(/C=C/c2ccc3ccc(C(=O)O)c(O)c3n2)cc(O)c1O`, for which the inhibition entry was “Active”.
Same read-out and setting: the result for `O=C(O)C(=O)CC(=O)c1cccc(Cc2ccccc2)c1` reads “Active”; that for `COc1cc(/C=C/c2ccc3ccc(C(=O)O)c(O)c3n2)cc(OC)c1O`, “Active”.
The same measure, in the same setting: to `O=C(O)C(=O)CC(=O)c1cccn1Cc1ccc(F)cc1` belongs “Active”.
With `O=C(O)c1ccc2ccc(/C=C/c3ccc(O)c(O)c3)nc2c1O`, the inhibition result is “Active”.

The next series concerns PBMC. Description: Inhibition of HTLV-1 integrase strand transfer activity in PBMC cells at 100 uM measured on day 21. Type of series: cell-based. The conditions noted are these: Human T-cell leukemia virus type I.
For the compound `O=C(O)C(=O)CC(=O)c1cccn1Cc1ccc(F)cc1`, the inhibition entry was “Active”.

System in another series: not listed separately
Description: Cytotoxic activity against human PBMC cells. Type of series: cell-based.
Settings: not given
The method in brief: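 Fresh uninfected PBMCs were cultured with various inhibitor concentrations, including 250, 500 and 1,000 μM, in three experiments per concentration. Cell viability was measured to derive CC50.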
For `O=C(O)C(=O)CC(=O)c1cccc(Cc2ccccc2)c1`, it took 220 µM to reach half-maximal cytotoxicity (CC50).
With `O=C(O)c1ccc2ccc(/C=C/c3cc(O)c(O)c(O)c3)nc2c1O`, the CC50 (usually the concentration at which the toxic effect on the cells reaches its halfway point) worked out at 10.7 µM. This CC50 is about 21-fold lower than that of the compound before.
The same measure, in the same setting: to `O=C(O)C(=O)CC(=O)c1cccn1Cc1ccc(F)cc1` belongs 520 µM.
